Measurements published in ChEMBL document CHEMBL4330143, “Maximizing ER-α Degradation Maximizes Activity in a Tamoxifen-Resistant Breast Cancer Model: Identification of GDC-0927” (ACS Med Chem Lett, 2019).
The source made the active and inactive calls. No cut-off for these calls is given here.

How the values were obtained:
MCF7 = test: Antiproliferative activity against human MCF7 cells after 5 days by CellTiter-Glo assay; details: MCF7, 120 h
[1] = Cmax in nude mouse xenografted with tamoxifen-resistant human MCF7 cells at 100 mg/kg, po daily for 28 days measured on day 28 post last dose; format: ADME, organism-based; set-up: dose 100 mg/kg, route oral; details: in vivo
In short: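 Tamoxifen-resistant MCF-7 xenograft mice carrying subcutaneous 0.72 mg estradiol pellets. Plasma pharmacokinetics sampled on day 28 of the study, at take-down.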

Mus musculus = test: In vivo induction of ERalpha degradation in tumor of nude mouse xenografted with tamoxifen-resistant human MCF7 cells at 100 mg/kg, po daily for 28 days measured on day 28 post last dose; format: functional, organism-based
In short: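 Tamoxifen-resistant MCF-7 tumours grown subcutaneously in mice, with estradiol supplied from subcutaneous 0.72 mg estradiol pellets.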

[2] = molecular target: T1, Mineralocorticoid receptor (Homo sapiens) (UniProt P08235); test: Agonist activity at MR (unknown origin) by transcriptional reporter assay
T1 sequence (whole entry): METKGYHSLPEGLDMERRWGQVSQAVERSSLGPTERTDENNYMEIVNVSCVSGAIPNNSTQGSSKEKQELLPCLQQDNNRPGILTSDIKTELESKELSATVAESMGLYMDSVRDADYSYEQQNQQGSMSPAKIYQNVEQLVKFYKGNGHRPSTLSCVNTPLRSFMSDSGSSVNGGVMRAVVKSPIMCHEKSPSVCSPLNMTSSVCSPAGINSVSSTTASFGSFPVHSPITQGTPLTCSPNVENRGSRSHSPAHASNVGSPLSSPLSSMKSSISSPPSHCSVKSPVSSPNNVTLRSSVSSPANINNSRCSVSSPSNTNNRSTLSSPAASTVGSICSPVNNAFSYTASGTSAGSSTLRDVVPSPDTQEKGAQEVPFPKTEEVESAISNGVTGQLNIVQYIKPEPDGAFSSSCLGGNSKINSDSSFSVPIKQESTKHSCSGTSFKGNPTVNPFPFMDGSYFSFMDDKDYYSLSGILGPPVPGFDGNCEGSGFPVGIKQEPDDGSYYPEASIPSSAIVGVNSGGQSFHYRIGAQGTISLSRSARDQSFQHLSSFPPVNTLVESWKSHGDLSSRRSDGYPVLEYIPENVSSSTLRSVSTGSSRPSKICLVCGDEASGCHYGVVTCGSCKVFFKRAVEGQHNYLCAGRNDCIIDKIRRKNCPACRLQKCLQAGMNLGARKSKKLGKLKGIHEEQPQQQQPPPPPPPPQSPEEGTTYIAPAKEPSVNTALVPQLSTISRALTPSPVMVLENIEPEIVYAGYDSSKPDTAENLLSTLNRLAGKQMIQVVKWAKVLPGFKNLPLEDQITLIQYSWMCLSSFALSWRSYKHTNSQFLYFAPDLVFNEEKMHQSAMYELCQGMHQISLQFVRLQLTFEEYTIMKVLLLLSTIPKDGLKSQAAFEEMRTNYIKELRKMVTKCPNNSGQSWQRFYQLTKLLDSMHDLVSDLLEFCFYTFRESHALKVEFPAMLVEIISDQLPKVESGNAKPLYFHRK

[3] = molecular target: T2, Progesterone receptor (Homo sapiens) (UniProt P06401); test: Antagonist activity at PR-B (unknown origin) by transcriptional reporter assay
T2 sequence (whole entry): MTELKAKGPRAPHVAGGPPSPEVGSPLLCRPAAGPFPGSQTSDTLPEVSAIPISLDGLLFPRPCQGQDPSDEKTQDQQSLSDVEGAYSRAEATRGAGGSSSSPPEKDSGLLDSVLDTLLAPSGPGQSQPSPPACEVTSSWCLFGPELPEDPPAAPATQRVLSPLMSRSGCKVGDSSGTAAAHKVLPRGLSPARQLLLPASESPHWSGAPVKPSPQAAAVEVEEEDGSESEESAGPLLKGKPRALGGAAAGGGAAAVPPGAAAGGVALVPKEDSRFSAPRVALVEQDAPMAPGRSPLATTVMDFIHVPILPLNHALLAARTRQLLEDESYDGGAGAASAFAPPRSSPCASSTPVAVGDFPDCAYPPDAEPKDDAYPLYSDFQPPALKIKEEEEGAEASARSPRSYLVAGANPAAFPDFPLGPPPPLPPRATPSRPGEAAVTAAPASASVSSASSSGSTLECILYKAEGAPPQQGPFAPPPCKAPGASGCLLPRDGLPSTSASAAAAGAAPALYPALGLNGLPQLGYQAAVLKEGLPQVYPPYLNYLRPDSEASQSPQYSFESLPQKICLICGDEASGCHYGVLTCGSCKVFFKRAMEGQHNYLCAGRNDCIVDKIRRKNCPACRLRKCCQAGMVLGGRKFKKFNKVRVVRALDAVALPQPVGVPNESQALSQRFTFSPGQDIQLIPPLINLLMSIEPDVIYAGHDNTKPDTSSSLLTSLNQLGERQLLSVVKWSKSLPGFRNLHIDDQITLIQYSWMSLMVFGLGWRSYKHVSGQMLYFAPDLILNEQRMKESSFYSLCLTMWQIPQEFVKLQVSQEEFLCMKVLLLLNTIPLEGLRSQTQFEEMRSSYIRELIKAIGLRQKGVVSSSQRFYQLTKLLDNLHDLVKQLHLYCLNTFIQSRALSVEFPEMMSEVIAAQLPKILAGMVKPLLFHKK

Cytochrome P450 2D6 = Cytochrome P450 2D6 (Homo sapiens, UniProt P10635); test: Competitive inhibition of CYP2D6 (unknown origin); format: ADME
[4] = Genotoxicity in Salmonella typhimurium TA98 by Ames test; format: toxicity; details: salmonella enterica subsp. enterica serovar […]

Chain of Cytochrome P450 2D6 (P10635 whole entry): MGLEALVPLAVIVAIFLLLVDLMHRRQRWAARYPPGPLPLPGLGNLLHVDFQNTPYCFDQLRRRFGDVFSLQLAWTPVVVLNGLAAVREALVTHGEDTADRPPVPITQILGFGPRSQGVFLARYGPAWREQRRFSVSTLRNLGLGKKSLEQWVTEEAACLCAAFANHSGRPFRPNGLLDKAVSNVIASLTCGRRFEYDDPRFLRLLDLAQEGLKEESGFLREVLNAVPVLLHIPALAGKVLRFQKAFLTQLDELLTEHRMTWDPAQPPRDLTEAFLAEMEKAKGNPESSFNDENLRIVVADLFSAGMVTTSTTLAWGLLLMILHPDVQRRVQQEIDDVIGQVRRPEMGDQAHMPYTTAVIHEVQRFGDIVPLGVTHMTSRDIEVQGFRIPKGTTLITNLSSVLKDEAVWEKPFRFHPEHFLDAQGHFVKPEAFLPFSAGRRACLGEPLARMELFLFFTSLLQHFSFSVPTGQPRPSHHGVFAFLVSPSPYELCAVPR

For `CC1=C(c2cccc(O)c2)[C@H](c2ccc(OCCN3CC(CF)C3)cc2)Oc2ccc(O)cc21`, the IC50 (MCF7) was 0.1 nM, the Cmax [1] was 0.95 µg/mL and the Activity (Mus musculus) was “Active”. For the same compound, the Activity [2] was “inactive”, the inhibition [3] was “inactive” and the IC50 (Cytochrome P450 2D6) was greater than 10000 nM. For the same compound, the Activity [4] was “Non-Toxic”.
